{"source": "PubChem BioAssay AID1496", "about": "(Sanford-Burnham Center for Chemical Genomics, 2009)", "note": "The whole screen tested about 220,000 compounds, of which about 990 (0.45%) were called active. Many of the other results were omitted from the sample, so actives are more common in it than they were. A number with no mark means an inactive call.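 Rule for the calls: active = inhibition over about 50% at 20 µM in the single-dose screen (limit read from the data); inactive = the rest.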"}
{"target": "Runt-related transcription factor 1 (Homo sapiens) + Core-binding factor subunit beta (Homo sapiens) (UniProt Q01196+Q13951)", "sequence (Q01196 whole entry, looked up)": "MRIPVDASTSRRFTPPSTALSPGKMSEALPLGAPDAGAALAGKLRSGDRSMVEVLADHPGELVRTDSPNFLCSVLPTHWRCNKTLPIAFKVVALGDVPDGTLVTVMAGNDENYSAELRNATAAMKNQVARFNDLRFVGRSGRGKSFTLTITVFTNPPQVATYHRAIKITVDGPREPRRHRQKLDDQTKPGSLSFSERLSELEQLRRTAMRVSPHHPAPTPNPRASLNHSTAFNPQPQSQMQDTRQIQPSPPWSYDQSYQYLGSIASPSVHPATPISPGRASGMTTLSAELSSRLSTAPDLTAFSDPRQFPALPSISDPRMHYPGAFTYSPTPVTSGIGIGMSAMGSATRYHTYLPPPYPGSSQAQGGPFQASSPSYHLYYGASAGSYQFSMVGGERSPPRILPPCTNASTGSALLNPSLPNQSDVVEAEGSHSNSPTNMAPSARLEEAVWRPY", "sequence (Q13951 whole entry, looked up)": "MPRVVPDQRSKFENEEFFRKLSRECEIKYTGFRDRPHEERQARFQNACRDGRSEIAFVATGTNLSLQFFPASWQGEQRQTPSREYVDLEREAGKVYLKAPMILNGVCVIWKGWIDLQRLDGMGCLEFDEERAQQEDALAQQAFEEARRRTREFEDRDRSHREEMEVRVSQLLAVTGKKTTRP", "assay": "inhibitors of RUNX1 Runt–CBFb binding, primary screen, biochemical, FRET, Cerulean-Runt, Venus-CBFb, uHTS (AID 1496);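 note: 0% = DMSO wells and 100% = excess unlabeled CBFb competitor control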", "details": "Cerulean-Runt/Venus-CBFb FRET ratio 530/480, 1 h; at 20 µM; hits give high values", "summary_of_the_method": "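Measured by: fluorescence energy transfer, 422 nm excitation, 530/480 nm emission; test system: Cerulean-tagged RUNX1 Runt domain (FRET donor) fusion protein; buffer or medium: Tris pH 7.5 buffer with BSA; compound: one dose, 20 µM compound, 1% DMSO; times: two 1 h room-temperature incubations shielded from light; benchmarks: unlabeled CBFb 5 µM, positive control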"}
{"compound": "CC[C@@H](C)[C@@H](C(=O)N1CCN(C(=O)OC(C)(C)C)CC1)n1cc(CCC(=O)O)nn1", "inhibition": "2.1%"}
{"compound": "Cc1c(CCC(=O)O)c(=O)oc2cc3occ(-c4ccccc4)c3cc12", "inhibition": "-3.4%"}
{"compound": "O=C(CN1CCN(S(=O)(=O)/C=C/c2ccccc2)CC1)Nc1ccc(N2CCOCC2)cc1", "inhibition": "0.6%"}
{"compound": "COc1ccc2[nH]c(=S)cc(C)c2c1", "inhibition": "30.9%"}
{"compound": "COc1ccc(Nc2cc(=O)n(-c3ccccc3)c3c2c(=O)n(C)c(=O)n3C)cc1", "inhibition": "-0.7%"}
{"compound": "CCOc1cccc(/C=N/N2C(=O)CSC2=S)c1O", "inhibition": "51.1% (active)"}
{"compound": "CC(C)Oc1ccc(/C=C(\\NC(=O)/C=C/c2ccco2)C(=O)NCCc2nc3ccccc3[nH]2)cc1", "inhibition": "89.5% (active)"}
{"compound": "CCCC(=O)N1c2ccccc2NC2=C(C(=O)CCC2)C1c1ccc(F)cc1", "note": "(stereo not given)", "inhibition": "-0.4%"}
{"compound": "COCCCn1c2nc3ccccc3nc2c2c(=O)n(Cc3ccc(Cl)cc3)c(C)nc21", "inhibition": "0.1%"}
{"compound": "CCOC(=O)C1CCN(C(=O)Cn2cc(C#N)c3ccccc32)CC1", "inhibition": "0.6%"}
{"compound": "CCOC(=O)c1ccc(NC(=O)c2nc[nH]c2C(=O)N[C@@H](CCCCNC(=O)OC(C)(C)C)C(=O)OC(C)(C)C)cc1", "inhibition": "-5.6%"}
{"compound": "CCOc1cccc(/C=N/NC(=S)NCCN2CCOCC2)c1O", "inhibition": "-15.6%"}
{"compound": "CC1=NNC(=O)C1CCC(=O)N/N=C(\\C)c1ccc(Cl)cc1", "note": "(stereo not given)", "inhibition": "-1.6%"}
{"compound": "O=S(=O)(Nc1ccc(OC(F)(F)F)cc1)c1cccc2nonc12", "inhibition": "-2.4%"}
{"compound": "COC(=O)c1cc(NC(=O)c2ccco2)ccc1N1CCOCC1", "inhibition": "0.9%"}
{"compound": "CCC(C)(C)NC(=O)C(c1ccc(O)cc1)N(C(=O)Cn1nnc2ccccc21)c1ccc(NC(C)=O)cc1", "note": "(stereo not given)", "inhibition": "0.4%"}
{"compound": "COC(=O)c1ccccc1N=Nc1c(C)[nH][nH]c1=O", "inhibition": "-3.8%"}
{"compound": "CCOC(=O)Cc1csc(SCc2cc(=O)oc3cc(O)ccc23)n1", "inhibition": "77.8% (active)"}
{"compound": "COCCCNC(=S)NCCNc1nc2cc(C)c(C)cc2cc1C#N", "inhibition": "82.7% (active)"}
{"compound": "Clc1ccc(C[n+]2cc(-c3ccc(Cl)cc3)n3c2CCC3)cc1", "inhibition": "0.1%"}
{"compound": "Cc1ccc(/C=C(\\C#N)C(=O)Nc2cccc3ncccc23)o1", "inhibition": "125% (active)"}
{"compound": "CN(C)S(=O)(=O)c1ccc(Cl)c(NC(=O)COC(=O)CC(NC(N)=O)c2ccc(Cl)cc2)c1", "note": "(stereo not given)", "inhibition": "-1.9%"}
{"compound": "CNC(=S)NNC(=O)c1ccc(N(C)C)cc1", "inhibition": "1.6%"}
{"compound": "CCOc1ccc(/C=N/NC(=O)CSc2ccccn2)cc1O", "inhibition": "2.9%"}
{"compound": "OC(c1nc2ccccc2[nH]1)C(O)C(O)C(O)c1nc2ccccc2[nH]1", "note": "(stereo not given)", "inhibition": "-0.4%"}
{"compound": "O=C(NC(c1ccccc1)c1ccccc1)N1CCN(CCO)CC1", "inhibition": "-1.2%"}
{"compound": "COCc1[nH]nc2c1C(C1C=CCCC1)C(C#N)=C(N)O2", "note": "(stereo not given)", "inhibition": "-0.2%"}
{"compound": "COC(=O)c1ccc(C(=O)OC)c(NC(=S)N2CCN(c3cc(Cl)ccc3C)CC2)c1", "inhibition": "9.1%"}
{"compound": "Cc1cccc(N2C(=O)C3C(c4ccccc4)OC4(C(=O)c5ccccc5C4=O)C3C2=O)c1", "note": "(stereo not given)", "inhibition": "115% (active)"}
{"compound": "Cc1ccc(-n2cc3ccc([N+](=O)[O-])cc3n2)cc1", "inhibition": "-12.8%"}
{"compound": "CCCC(=O)Nc1nnc(-c2ccccc2)o1", "inhibition": "0.1%"}
{"compound": "COc1ccc(C(=O)C2CCCN(C(=O)c3cnsn3)C2)c(C)c1", "note": "(stereo not given)", "inhibition": "-0.7%"}
{"compound": "CCc1nc2sc3c(Cl)ncnc3c2c2c1CCCC2", "inhibition": "-0.7%"}
{"compound": "COc1ccc2cc1Oc1ccc(cc1)C[C@H]1c3cc(c(OC)cc3CCN1C)Oc1c(O)c(OC)cc3c1[C@H](C2)N(C)CC3", "inhibition": "1.7%"}
{"compound": "COc1ccc(OC(C)C(=O)NCCc2nc3ccccc3[nH]2)cc1", "note": "(stereo not given)", "inhibition": "-0.9%"}
{"compound": "COc1ccc(S(=O)(=O)Nc2ccc3oc(C)c(C(C)=O)c3c2)cc1", "inhibition": "0.3%"}
{"compound": "CCOc1ccc(C(=O)NCCCN2CCCC2=O)cc1", "inhibition": "1%"}
{"compound": "O=C(NCc1ccco1)C1CCCN(S(=O)(=O)c2cnc[nH]2)C1", "note": "(stereo not given)", "inhibition": "1.5%"}
{"compound": "CC(C)Sc1nnc([C@H](Cc2ccccc2)NC(=O)OC(C)(C)C)o1", "inhibition": "4.8%"}
{"compound": "Cc1nc(C(=O)Nc2ccc(Cl)cc2)sc1C1(C)CC(c2ccccc2)=NO1", "note": "(stereo not given)", "inhibition": "1.9%"}
{"compound": "Cc1ccc2nc(NCCCNC(=O)c3cnccn3)c(C#N)cc2c1", "inhibition": "21.2%"}
{"compound": "CCc1ccnc(NS(=O)(=O)c2ccc3c(c2)OCCO3)c1", "inhibition": "2.3%"}
{"compound": "CCc1cccc2c(C=C(C#N)C#N)cn(CC(=O)N3CCCCC3)c12", "inhibition": "91.4% (active)"}
{"compound": "COc1ccc(C2/C=C\\CN(CC(C)C)CC(=O)N2Cc2ccc(F)cc2)cc1", "note": "(stereo not given)", "inhibition": "0%"}
{"compound": "CCCCN1CCNC1=S", "inhibition": "0.1%"}
{"compound": "S=C(NNC(=S)NC1CC2CCC1C2)NC1CC2C=CC1C2", "note": "(stereo not given)", "inhibition": "11.8%"}
{"compound": "CCC(=O)c1ccc(OCC(=O)Nc2ccc3nc(C)sc3c2)cc1", "inhibition": "1.3%"}
{"compound": "CCN1CCN(c2nc(Nc3cccc(F)c3)nc(N)c2[N+](=O)[O-])CC1", "inhibition": "-0.1%"}
{"compound": "CCOc1ccc(-c2nc(N)ncc2-c2ccccc2OC)c(O)c1", "inhibition": "-2.9%"}
{"compound": "O=C1CSC(=S)N1/N=C/c1ccc(O)c([N+](=O)[O-])c1", "inhibition": "26.4%"}
{"compound": "Cc1ccnc(N2C(=O)c3ccccc3C2Nc2ccc3c(c2)OCCO3)c1", "note": "(stereo not given)", "inhibition": "1.5%"}
{"compound": "CCC(=O)Nc1c(S(=O)(=O)c2ccccc2)c2nc3ccccc3nc2n1Cc1ccccc1", "inhibition": "78.8% (active)"}
{"compound": "N=c1oc2ccccc2cc1C(=O)N/N=C/c1ccccc1", "inhibition": "-2.3%"}
{"compound": "NC(=O)C1(C(N)=O)OC1c1ccc(Cl)cc1Cl", "note": "(stereo not given)", "inhibition": "0.4%"}
{"compound": "Cc1c(Cc2ccccc2)c(=O)oc2cc(OCC(N)=O)ccc12", "inhibition": "-0.8%"}
{"compound": "Cn1nnc(NC(=S)NC(=O)c2ccccc2)n1", "inhibition": "10.1%"}
{"compound": "O=C(NNc1cc(Cl)cc(Cl)c1)c1c(F)cccc1Cl", "inhibition": "0.6%"}
{"compound": "Cc1ccsc1/C=N/NC(=O)Cc1cc(=O)[nH][nH]1", "inhibition": "-1.1%"}
{"compound": "O=c1[nH]c2ccccc2n2c(-c3ccccc3)nnc12", "inhibition": "53% (active)"}
{"compound": "CCN(CC)C(=O)Oc1ccc(Br)cc1C(=O)Nc1ccc(F)c(Cl)c1", "inhibition": "0.6%"}
{"compound": "CCn1c(NC(=O)c2ccccc2)c(-c2cccs2)c(=O)c2ccccc21", "inhibition": "-4.7%"}
{"compound": "CCN(CC)S(=O)(=O)c1ccc(N2CCOCC2)c(NC(=O)C2COc3ccccc3O2)c1", "note": "(stereo not given)", "inhibition": "84.6% (active)"}
{"compound": "Cc1cccn2c(=O)c3cc(C#N)c(=O)n(CCCN4CCOCC4)c3nc12", "inhibition": "92.6% (active)"}
{"compound": "COCc1cc(=O)oc2cc(NS(=O)(=O)c3ccc(C)cc3)ccc12", "inhibition": "58.8% (active)"}
{"compound": "Cc1ccc(S(=O)(=O)c2c(N)n(C)c3nc4ccccc4nc23)cc1", "inhibition": "7.1%"}
{"compound": "CC(=O)c1sc(NC(=O)CCCOc2ccccc2C)nc1C", "inhibition": "0.4%"}
{"compound": "CCOC(=O)c1ccc(NC(=O)c2nc[nH]c2C(=O)NCc2ccccc2)cc1", "inhibition": "19.6%"}
{"compound": "COCCCNC(=S)NC(=O)c1ccc([N+](=O)[O-])cc1", "inhibition": "4.5%"}
{"compound": "Cc1ccc(C(=O)OC(C)CN2CCOCC2)cc1", "note": "(stereo not given)", "inhibition": "1.3%"}
{"compound": "C=CCSc1nnc(NC(=O)c2ccc(NC(C)=O)cc2)s1", "inhibition": "0%"}
{"compound": "CCN1C(=O)/C(=C\\N2CCN(c3ccccc3)CC2)SC1=S", "inhibition": "-0.2%"}
{"compound": "CCN(CC)S(=O)(=O)c1ccc(N2CCOCC2)c(C(=O)O)c1", "inhibition": "1%"}
{"compound": "CCCCCCc1cc2cc(-c3nnc(-c4ccccc4)o3)c(=O)oc2cc1O", "inhibition": "84.6% (active)"}
{"compound": "CCOC(=O)C1=C(N)N2C(=O)C(C)SC2=C(C(=O)OCC)C1c1cc(OC)c(OC)c(OC)c1", "note": "(stereo not given)", "inhibition": "-5%"}
{"compound": "O=[N+]([O-])c1ccc2c(c1)C(O)n1nc(-c3ccccc3)nc1S2", "note": "(stereo not given)", "inhibition": "-0.7%"}
{"compound": "CC(C)(C)c1ccc(C(=O)NCCn2c(N)c(C#N)c3nc4ccccc4nc32)cc1", "inhibition": "72.8% (active)"}
{"compound": "CC(C)=C(NC(=O)c1ccco1)C(=O)NCCc1nc2ccccc2[nH]1", "inhibition": "1.2%"}
{"compound": "Cn1c(CC2Sc3ccccc3NC2=O)nnc1SCC(=O)c1ccc(Cl)cc1", "note": "(stereo not given)", "inhibition": "1.9%"}
{"compound": "CCCN(CCC)S(=O)(=O)c1ccc(C(=O)N2CC3CCC(CC3)C2)cc1", "inhibition": "-0.8%"}
{"compound": "COc1cccc2sc(Nc3nc(C)c(C(C)=O)s3)nc12", "inhibition": "66.3% (active)"}
{"compound": "CCN(CC)CCn1c(N)c(S(=O)(=O)c2ccccc2)c2nc3ccccc3nc21", "inhibition": "5.9%"}
{"compound": "Cc1cccc(-n2c(N)c(C(=O)N3CCN(C)CC3)sc2=S)c1", "inhibition": "55.8% (active)"}
{"compound": "COc1c(O)ccc2c1CN1CCc3cc4c(cc3C1C2)OCO4", "note": "(stereo not given)", "inhibition": "66.6% (active)"}
{"compound": "Cc1noc(C)c1-c1nc(CSc2ccc(Cl)cc2)no1", "inhibition": "0.4%"}
{"compound": "CCN(CC)CCn1c2ccc(Cl)cc2c2nc(C)sc21", "inhibition": "0.5%"}
{"compound": "COc1ccc(CNC(=O)C(Cc2ccccc2)n2cccc2)cc1", "note": "(stereo not given)", "inhibition": "1.1%"}
{"compound": "Cc1ccc(S(=O)(=O)N(C)C)cc1NC(=O)COC(=O)C1COc2ccccc2O1", "note": "(stereo not given)", "inhibition": "-0.2%"}
{"compound": "O=C(Nc1cccc2ncccc12)C(Cl)(Cl)Cl", "inhibition": "-0.7%"}
{"compound": "CCOC(=O)N1CCN(C(=O)c2cc3c(ccc4ccccc43)oc2=O)CC1", "inhibition": "2.5%"}
{"compound": "O=C(NC1CCCCC1)C1c2ccccc2C(=O)N1Cc1ccco1", "note": "(stereo not given)", "inhibition": "1.8%"}
{"compound": "NNC(=O)c1oc2nc(-c3ccccc3)cc(-c3ccco3)c2c1N", "inhibition": "-57.1%"}
{"compound": "COC(=O)Cn1c2ccc(C)cc2c2nc(C)sc21", "inhibition": "50.7% (active)"}
{"compound": "CCOC(=O)c1sc(=S)n(-c2cccc(OC)c2)c1N", "inhibition": "34%"}
{"compound": "O=C(Nc1ccc(S(=O)(=O)Nc2nccs2)cc1)c1cc(-c2ccncc2)nc2ccccc12", "inhibition": "-7.7%"}
{"compound": "CCCc1cc(=O)oc2c(C)c(O)c(CN3CCCCC3)cc12", "inhibition": "84.1% (active)"}
